Thrombin inh – human alpha-thrombin inhibitors, primary screen, counter-screen for coagulation protease inhibitor project, biochemical, 1536-well, fluorogenic AMC substrate. Boc-VPR-AMC fluorogenic substrate cleavage. inhibition, % at 5 µM. Prothrombin (Homo sapiens), P00734. 220,000 compounds, 0.26% hits;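 active = inhibition at or above 40%; inactive = inhibition below 40%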
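System – human alpha-thrombin protein · Reagent – Boc-VPR-AMC substrate, 15 µM final · Compound – 5 µM single dose in 0.2% DMSO · Schedule – reaction at room temperature · Technique – AMC fluorescence at 355 nm excitation and 460 nm emission · Read-out basis – % inhibition relative to enzyme controls and enzyme-free blanks · Control set – no-compound enzyme wells and no-enzyme blanks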
FXIIa inh – human FXIIa protease inhibitors, primary screen, biochemical, 1536-well; inhibition, % at 5 µM; purified FXIIa, Boc-QGR-AMC fluorogenic substrate, 2 h; 220,000 compounds, 0.3% hits; in the data active = inhibition above about 40%
PGE2 EP2 inh – human EP2 receptor antagonists, primary screen, TR-FRET cAMP, C6 glioma cells; inhibition, % at 25 µM; C6 glioma cells expressing human EP2; cells stimulated with saturating PGE2; 260,000 compounds, 0.52% hits;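 active = percent inhibition above 40 after rounding to a whole number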;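 also: rat C6 glioma host cells with rolipram phosphodiesterase inhibitor present; the protocol text gives 20 µM as final concentration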
Target sequence (P43116 whole entry, looked up): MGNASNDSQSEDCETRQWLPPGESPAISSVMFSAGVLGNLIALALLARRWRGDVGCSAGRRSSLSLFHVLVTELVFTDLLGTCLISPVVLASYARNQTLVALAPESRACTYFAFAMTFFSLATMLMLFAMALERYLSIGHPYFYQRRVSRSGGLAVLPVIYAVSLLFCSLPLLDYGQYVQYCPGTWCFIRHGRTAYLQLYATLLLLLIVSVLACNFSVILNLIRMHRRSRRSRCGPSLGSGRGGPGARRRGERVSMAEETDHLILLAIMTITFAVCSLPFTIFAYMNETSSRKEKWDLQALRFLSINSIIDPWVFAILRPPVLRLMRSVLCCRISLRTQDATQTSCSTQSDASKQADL
FXIa inh – human FXIa protease inhibitors, primary screen, biochemical, 1536-well. inhibition, % at 5 µM. 220,000 compounds, 0.14% hits. purified FXIa, Boc-Glu-Ala-Arg-AMC fluorogenic substrate. Coagulation factor XI (Homo sapiens), P03951;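 active = inhibition of at least 40%; inactive = inhibition below 40%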;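 also: fluorescence of freed AMC excited at 355 nm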
hK5 inh – human KLK5 protease inhibitors, primary screen, biochemical, 1536-well; inhibition, % at 5 µM; AID 873, 2007; recombinant hK5, fluorogenic AMC substrate cleavage; 210,000 compounds, 0.59% hits;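 active = inhibition of 40% or more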
Target sequence (Q9Y337 67-293 limits assumed): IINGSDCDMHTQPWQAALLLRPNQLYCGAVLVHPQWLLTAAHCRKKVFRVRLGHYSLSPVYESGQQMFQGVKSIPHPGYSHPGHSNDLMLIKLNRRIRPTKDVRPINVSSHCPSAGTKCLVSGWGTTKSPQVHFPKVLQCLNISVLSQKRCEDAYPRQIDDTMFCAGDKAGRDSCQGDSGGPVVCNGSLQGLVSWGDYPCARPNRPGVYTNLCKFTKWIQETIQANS
EP2 modulator – EP2 receptor modulators, cAMP readout, primary screen, cell-based, HTRF cAMP, PGE2 stimulation; Prostaglandin E2 receptor EP2 subtype (Homo sapiens), P43116; EP2-expressing cells, cAMP HTRF FRET, PGE2 co-stimulation; induction, % at 25 µM; 260,000 compounds, 0.83% hits;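 active = compounds whose cAMP rise, as percent of the full-agonist control response, exceeds 60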;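 also: rat C6 glioma line stably carrying human EP2 under a CMV promoter; the protocol text gives 20 µM as final concentration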
EP2 cAMP induct – cAMP induction in EP2, EP4, beta2-AR and parental cells, confirmation, counter-screen for EP2 modulator project, cell-based, five parallel assays, C6 glioma, HEK293; shares compounds with EP2 modulator; cAMP HTRF induction; plus low (about EC15) PGE2 agonist; calls only at 20 µM (by protocol); 1,300 compounds, 47% hits; AID 1080, 2008;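 active = cAMP induction above 50% in the main assay while under 30% in all four parallel counter assays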;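 also: rat C6 glioma cells stably expressing human EP2 receptor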
Hits are given with their value; 0 = inactive; - = not tested or not shown; + = active, no number. An excerpt weighted towards active compounds, which were near 2.1% of everything screened.

SMILES	Thrombin inh	FXIIa inh	PGE2 EP2 inh	FXIa inh	hK5 inh	EP2 modulator	EP2 cAMP induct
CCCOc1cccc(/C(O)=C2/C(=O)C(=O)N(CCOC)C2c2ccncc2)c1 (stereo not given)	-	-	0	-	-	0	-
COc1cc(NC(=O)CSc2nnns2)cc(OC)c1	-	-	0	-	-	0	-
CCOc1ccc2[nH]c(=O)c(C(c3nnnn3CCOC)N3CCN(C4CCCCC4)CC3)cc2c1 (stereo not given)	-	-	0	-	-	0	-
COc1cccc(C(=O)Nc2cccc(OCC(=O)O)c2)c1	0	0	0	0	0	93	+
CCOC(=O)C1CCCN(c2c(C(=O)c3ccccc3)cnc3ccc(OC)cc23)C1 (stereo not given)	0	0	0	0	0	68	0
O=C(c1ccc(Cn2cc(Cl)cn2)o1)N1CCCC1c1nc2ccccc2[nH]1 (stereo not given)	-	-	-	-	-	0	-
CCOC(=O)c1sc(NC(=O)CN2C(=O)c3cccc4cccc(c34)C2=O)nc1C	0	0	0	0	0	66	0
Cc1c(NC2(C#N)CCCCC2)c(=O)n(-c2ccccc2)n1C	0	0	0	0	0	0	-
C=CCSc1nc2sc(C)c(C)c2c(=O)n1CC=C	0	0	0	0	0	71	0
CCC(=O)N1CCc2cc(S(=O)(=O)CCC(=O)Nc3ccc(CC)cc3)ccc21	0	0	-	0	0	0	-
COc1ccc(S(=O)(=O)N(Cc2cccs2)C2CCCC2)cc1	0	0	0	0	0	81	+
Cc1cc(C)c(C#N)c(SCC(=O)c2ccccc2)n1	0	0	0	0	0	0	-
C=CCSc1ncnc2sc(C)c(C)c12	0	0	0	0	0	0	0
CCOC(=O)c1ccc(CN(Cc2ccc(C)cc2)S(=O)(=O)c2cccc([N+](=O)[O-])c2)cc1	0	0	0	0	0	65	0
O=C1C2C3c4ccccc4C(c4ccccc43)[C@@H]2c2nc3ccccc3n21 (stereo not given in full)	0	0	0	0	0	75	+
Clc1ccccc1C(c1nnnn1Cc1ccc2c(c1)OCO2)N1CCN(C2CCCC2)CC1 (stereo not given)	-	-	0	-	-	0	-
COc1ccc(-c2noc(-c3ccccc3C(=O)Nc3cccc(OC)c3)n2)cc1	0	0	0	0	0	0	-
CCn1c2ccc(F)cc2c2nc3ccccc3nc21	0	0	0	0	0	0	0
Cc1cccc(OCC(=O)Nc2ccccc2-c2ccccc2)c1	0	0	0	0	0	71	+
Cc1cccc(NC(=S)N(CCCO)Cc2cc3cc(C)c(C)cc3[nH]c2=O)c1	-	-	0	-	-	0	-
Cc1ccc(-n2cc(-c3ccccc3)c3c(N4CCOCC4)ncnc32)cc1	0	0	0	0	0	69	0
CCOc1ccccc1NC(=O)c1ccccc1-c1nc(-c2ccccc2)no1	0	0	0	0	0	66	0
COc1ccc(C)cc1NC(=O)C(Sc1nnc(Nc2cc(C)ccc2OC)s1)c1ccccc1 (stereo not given)	0	0	0	0	0	0	-
CCC(NC(=O)c1csc(C(C)=O)c1)c1ccc(F)cc1 (stereo not given)	-	-	0	-	-	0	-
Cc1ccc(C(=O)Nc2ccccc2C(=O)NCc2ccccc2)cc1	0	0	0	0	0	67	0
SMILES	Thrombin inh	FXIIa inh	PGE2 EP2 inh	FXIa inh	hK5 inh	EP2 modulator	EP2 cAMP induct
O=C(c1ccccc1)C1CN(Cc2ccccc2)CCC1(O)c1ccccc1 (stereo not given)	0	0	0	0	0	76	0
C#CCSc1nc(Cc2ccc(Cl)cc2)nc2ccccc12	0	0	0	0	0	67	+
CS(=O)(=O)N(CC(=O)Nc1ccc2c(c1)OCCO2)c1cc(Cl)ccc1Cl	-	-	0	-	-	0	-
O=C1C2C3c4ccccc4C(c4ccccc43)[C@@H]2C(=O)N1c1ccccn1 (stereo not given in full)	0	0	0	0	0	0	-
O=C(NCCCCc1ccccc1)c1ccc(Br)o1	0	0	0	0	0	0	-
CCc1ccc(NC(=S)N(Cc2ccccc2)Cc2ccccn2)cc1	0	0	0	0	0	70	0
O=C1N2c3ccccc3CCc3cccc(c32)C1(O)C(F)(F)F (stereo not given)	0	0	0	0	0	79	0
CCn1ncc(CN(Cc2ccc(F)cc2)C2CC(C)(C)NC(C)(C)C2)c1C	-	-	0	-	-	0	-
Cc1cc2c3c(c1)C(C)(c1ccccc1)CC(C)(C)N3C(=O)C21C(C#N)=C(N)OC2=C1C(=O)CC(C)(C)C2 (stereo not given)	0	0	0	0	0	0	-
N#Cc1nc(COc2ccc(F)cc2)oc1NCCN1CCOCC1	0	0	0	0	0	0	-
COc1ccc(-n2c(COc3cccc4ccccc34)nnc2SCC#N)cc1	0	0	0	0	0	0	0
Cc1cccc(C(=O)Nc2ccc(N3CCN(C(=O)C(C)C)CC3)c(Cl)c2)c1	-	-	0	-	-	0	-
FC(F)(F)c1nnc(-c2ccccc2)nc1Sc1ccccc1	0	0	0	0	0	75	0
CCOC(=O)c1sc2cc([N+](=O)[O-])cc(SCCO)c2c1N	0	0	0	0	0	0	-
CCCn1c(Nc2nc3ccccc3n2C)nc2ccccc21	0	0	0	0	0	71	0
COc1cc(-c2nc(-c3cccc(C)c3)no2)cc(OC)c1OC	0	0	0	0	0	61	0
O=C(O)CNC(=S)N(Cc1ccccc1)Cc1cccs1	0	0	0	0	0	0	-
Cc1ccc(C)c(N=C2CCCN2Cc2ccccc2)c1C#N	0	0	0	0	0	78	+
Cc1ccc(Cl)cc1NC1=NC(=S)N(C(C)C)C12CCCCC2	0	0	0	0	0	93	+
CCOc1ccc(NC(=O)Nc2ccc3nsnc3c2)cc1	0	0	0	0	0	0	-
O=S(=O)(c1ccccc1)c1nc(-c2ccco2)oc1N1CCCCCC1	0	0	0	0	0	68	0
CCn1c(SCC(=O)Nc2cccc(NC(=O)C3CCCCC3)c2)nnc1-c1cccs1	-	-	0	-	-	0	-
Cc1cc(C)c2cc(C#N)c(SCC(=O)Nc3ccccc3C(F)(F)F)nc2c1	-	-	0	-	-	0	-
Cc1nc2ccccc2nc1SCC(=O)N1CCC(C)CC1	0	0	0	0	0	65	0
CN(C)S(=O)(=O)c1cc(C(=O)O)c(NC2CCCCC2)cc1Cl	0	0	0	0	0	0	-

Assay outcomes deposited in PubChem BioAssay by several laboratories.
